Mot1-301 SUMO = inhibitors of SUMOylation pathway: yeast Mot1-301 growth rescue; S. cerevisiae Mot1-301 growth rescue, ATP luminescence, 38.5C; percent above DMSO median, 100 means doubled; growth rescue, % at 18.8 µM; 320,000 compounds, 1% hits; AID 2716;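 active means every valid replicate shows activation above 250% relative to neutral control wells; inactive means the rest, any valid replicate at or below 250%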
C2C12 statin = suppressors of simvastatin-induced myotoxicity in C2C12 myotubes | AID 602340 | rescue of ATP level, % at 7.49 µM | 330,000 compounds, 0.78% hits | ATP luminescence, 48 h; scaled: DMSO 0, geranylgeraniol control 100;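 active means mean ATP rescue above about 67%, or every replicate alone reaching that limit, limit read from the data, passing the limit was not always enough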;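 further: myotubes were challenged with 10 µM simvastatin during compound exposure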
Cneo AK release = causes C. neoformans cell lysis; adenylate kinase release luminescence, 4 h; normalised: neutral wells 0, clomiphene wells 100; lysis activity, % at 15 µM; 360,000 compounds, 0.2% hits;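 active means mean lysis activity across replicates of at least 80%, whatever share of replicates individually reach that level; inactive means mean lysis activity below 80%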
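Material – Cryptococcus neoformans yeast cells · Quantity – 5 × 10^6 yeast cells/mL · Buffer or medium – YPD medium · Compound – single dose · Timing – 4 h static compound exposure, 37 °C, read 1 h post-reagent · Signal – adenylate kinase release luminescence · Read-out basis – lysis from increased AK signal · Benchmarks – Clomiphene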
Efflux pump inh = antifungal efflux pump inhibition, Nile Red retention | S. cerevisiae Candida pump triplex | inhibition, % at 10 µM | 330,000 compounds, 0.44% hits | AID 485275;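 active means plate passing quality check with inhibition over a set limit, or well fluorescence over plate mean plus 4 SD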;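 further: Nile Red retained in pooled yeast measured as flow cytometry median fluorescence; higher means more Nile Red kept so more efflux inhibition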
Yeast cmpd fluor = compound fluorescence in yeast efflux pump counter-screen | shares compounds with Efflux pump inh | S. cerevisiae AD/pABC3, flow cytometry | fluorescence ratio to DMSO, % at 10 µM | 1,700 compounds, 4% hits | AID 588517;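 active means fluorescence ratio to DMSO above its plate's cutoff, the plate mean ratio plus 5 SD, cut at about 210% in these data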;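 further: unstained yeast with no Nile Red so the signal is compound autofluorescence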
Mdr1 pump inh = blocks the Candida albicans Mdr1 efflux pump in yeast | inhibition, % at 10 µM | S. cerevisiae AD/CaMDR1, Nile Red efflux, flow cytometry | 1,700 compounds, 1% hits | shares compounds with Efflux pump inh; in the data active means inhibition above about 26%;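 further: higher means more Nile Red retained so more efflux inhibition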
Cdr2 pump inh = inhibitors of Candida albicans Cdr2 efflux pump | shares compounds with Efflux pump inh | S. cerevisiae AD/CaCDR2, Nile Red retention, flow cytometry | Nile Red retention ratio vs DMSO, % at 10 µM | 1,700 compounds, 4% hits; in the data active means Nile Red retention ratio vs DMSO above about 190%;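 further: higher ratio means more blocking of Cdr2 efflux of the dye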
Cdr1 pump inh = Candida Cdr1 efflux pump inhibition. shares compounds with Efflux pump inh. S. cerevisiae AD/CaCDR1, Nile Red efflux, flow cytometry. inhibition, % at 10 µM. 1,700 compounds, 1% hits;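 active means inhibition above the screen-wide mean plus twice its standard deviation, cut at about 32% in these data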
Numbers stand for hits; ! = repeats disagree. Rows were chosen to be rich in hits. Some 1.8% of all compounds tested hit in one or more screens of this group.

`CC12CCC3C(CCC4(O)CC(O)CCC34C=O)C1(O)CCC2C1=CC(=O)OC1` (configuration not stated) gave C2C12 statin inactive.
`COc1ccc(-c2ccc([C@@H]3[C@@H](CO)N4CCCCN(C(=O)Cc5ccncc5)C[C@@H]34)cc2)cc1` gave C2C12 statin inactive and Cneo AK release inactive.
For Cc1ccc(C)c(NC(=S)NCCc2cnc[nH]2)c1 the results were Mot1-301 SUMO inactive, Cneo AK release inactive and Efflux pump inh inactive.
Screening COc1ccc(NC(=O)N2CCC3(CC2)OCCO3)cc1OC returned Mot1-301 SUMO inactive, Cneo AK release inactive, Efflux pump inh 11, Yeast cmpd fluor inactive, Mdr1 pump inh inactive, Cdr2 pump inh inactive and Cdr1 pump inh inactive.
CCN(CC)c1ccc(/C=C2/C(=O)NC(=O)N(CC3CCCO3)C2=O)cc1 (configuration not stated) was read as Mot1-301 SUMO inactive, C2C12 statin inactive, Cneo AK release inactive and Efflux pump inh inactive.
Screening CCC1CCC(C)N(N=O)C1 (configuration not stated) returned C2C12 statin inactive.
c1ccc2c(c1)[nH]c1cnccc12 was read as Mot1-301 SUMO inactive, C2C12 statin inactive, Cneo AK release inactive and Efflux pump inh inactive.
For C[C@]12CCC3C(CCC4=CC(O)CC[C@@]43/C=N/O)C1(O)CCC2C1=CC(=O)OC1 (some centres not stated) the results were Mot1-301 SUMO inactive, Efflux pump inh 20, Yeast cmpd fluor inactive, Mdr1 pump inh inactive, Cdr2 pump inh inactive and Cdr1 pump inh inactive.
O=C(CCN1CCCCC1)Nc1ccc(Br)cc1C(=O)c1ccccc1 was read as Mot1-301 SUMO inactive, C2C12 statin inactive, Cneo AK release inactive, Efflux pump inh 1.4, Yeast cmpd fluor inactive, Mdr1 pump inh inactive, Cdr2 pump inh inactive and Cdr1 pump inh inactive.
`O=c1[nH]c(=O)n(CC2CCCO2)c(O)c1/C=C1\C=Nc2ccccc21` (configuration not stated) gave Mot1-301 SUMO inactive, Cneo AK release inactive, Efflux pump inh 2.6!, Yeast cmpd fluor inactive, Mdr1 pump inh inactive, Cdr2 pump inh inactive and Cdr1 pump inh inactive.
`Cc1c2ccncc2c(C)c2c1[nH]c1ccccc12` gave Mot1-301 SUMO inactive, C2C12 statin inactive, Cneo AK release inactive, Efflux pump inh 5.6, Yeast cmpd fluor inactive, Mdr1 pump inh inactive, Cdr2 pump inh inactive and Cdr1 pump inh inactive.
For CCN(CC)C(=O)c1ccc(NC(=O)COc2ccc([N+](=O)[O-])cc2Cl)cc1 the results were Mot1-301 SUMO inactive, C2C12 statin inactive, Cneo AK release inactive, Efflux pump inh 19, Yeast cmpd fluor inactive, Mdr1 pump inh inactive, Cdr2 pump inh inactive and Cdr1 pump inh inactive.
Screening C=CC1CN2CCC1C[C@@H]2CO (some centres not stated) returned Cneo AK release inactive.
For CC(C)(C)n1nnnc1C(C1CC1)N1CCC2(CC1)C(=O)NCN2c1ccccc1 (configuration not stated) the results were C2C12 statin inactive and Cneo AK release inactive.
Screening N#C/C(=C(/O)c1ccc(S(=O)(=O)N(CCCl)CCCl)cc1)c1nc2ccccc2[nH]1 returned Mot1-301 SUMO inactive, C2C12 statin inactive and Efflux pump inh inactive.
`CCN(CC)c1ccc(/C=C2\C(=O)NC(=O)N(Cc3ccco3)C2=O)cc1` gave Mot1-301 SUMO inactive, C2C12 statin inactive, Efflux pump inh 0.5, Yeast cmpd fluor inactive, Mdr1 pump inh inactive, Cdr2 pump inh inactive and Cdr1 pump inh inactive.
For CC(C(=O)Nc1ccc(Br)cc1C(=O)c1ccccc1)N1CCCCC1 (configuration not stated) the results were Mot1-301 SUMO inactive, C2C12 statin inactive, Cneo AK release inactive and Efflux pump inh inactive.
`COc1ccc2c(CN3CC=C(c4ccccc4)CC3)cc(=O)oc2c1` gave Mot1-301 SUMO inactive and Efflux pump inh inactive.
Screening C=CC1CN2CCC1CC2c1[nH]c2ccccc2c1CCO (configuration not stated) returned Mot1-301 SUMO inactive, Efflux pump inh 13, Yeast cmpd fluor inactive, Mdr1 pump inh inactive, Cdr2 pump inh inactive and Cdr1 pump inh inactive.
Screening CCc1ccc2c(CN3CC=C(c4ccccc4)CC3)cc(=O)oc2c1 returned Mot1-301 SUMO inactive, Efflux pump inh 10, Yeast cmpd fluor inactive, Mdr1 pump inh inactive, Cdr2 pump inh inactive and Cdr1 pump inh inactive.
`CCOP1(=S)Oc2cc3c(cc2C(C(=O)OC)(C(F)(F)F)O1)OCO3` (configuration not stated) gave Mot1-301 SUMO inactive, C2C12 statin inactive, Cneo AK release inactive and Efflux pump inh inactive.
`O=C1NC(=O)C(CCc2ccncc2)(CCc2ccncc2)C(=O)N1C1CCCCC1` gave Mot1-301 SUMO inactive, C2C12 statin inactive, Efflux pump inh 1.0, Yeast cmpd fluor inactive, Mdr1 pump inh inactive, Cdr2 pump inh inactive and Cdr1 pump inh inactive.
